Data from PubChem BioAssay.
Activity calls are given as the source filed them.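 How the source made its calls, unless noted: active means viability at or under a set limit in both replicates, limit being median viability minus 3 SD (cut at about 48% in these data, passing the limit was not always enough); inconclusive means at or under the limit in just one replicate; inactive means at or above the limit in both replicates.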

Key:
[1] = reducers of endogenous Her2 protein level, primary screen, SKBR3 breast tumor cells, AlphaScreen, ATP viability (AID 461;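 active means Her2 level under about 52% in both replicate screens, with viability over 70% of control, limit read from the data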;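 on Her2 level: lower value means less Her2 protein in the cells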;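 on viability: percent of carrier control wells set as 100% viability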); conditions: 18-24 h, measured here: SKBR3 viability, ATP luminescence, at 10 µM
[2] = target: Receptor tyrosine-protein kinase erbB-2 (Homo sapiens) (UniProt P04626); experiment: as above; conditions: 18-24 h, at 10 µM, stronger effect = lower value
Chain of Receptor tyrosine-protein kinase erbB-2 (Homo sapiens) (P04626 whole entry, looked up): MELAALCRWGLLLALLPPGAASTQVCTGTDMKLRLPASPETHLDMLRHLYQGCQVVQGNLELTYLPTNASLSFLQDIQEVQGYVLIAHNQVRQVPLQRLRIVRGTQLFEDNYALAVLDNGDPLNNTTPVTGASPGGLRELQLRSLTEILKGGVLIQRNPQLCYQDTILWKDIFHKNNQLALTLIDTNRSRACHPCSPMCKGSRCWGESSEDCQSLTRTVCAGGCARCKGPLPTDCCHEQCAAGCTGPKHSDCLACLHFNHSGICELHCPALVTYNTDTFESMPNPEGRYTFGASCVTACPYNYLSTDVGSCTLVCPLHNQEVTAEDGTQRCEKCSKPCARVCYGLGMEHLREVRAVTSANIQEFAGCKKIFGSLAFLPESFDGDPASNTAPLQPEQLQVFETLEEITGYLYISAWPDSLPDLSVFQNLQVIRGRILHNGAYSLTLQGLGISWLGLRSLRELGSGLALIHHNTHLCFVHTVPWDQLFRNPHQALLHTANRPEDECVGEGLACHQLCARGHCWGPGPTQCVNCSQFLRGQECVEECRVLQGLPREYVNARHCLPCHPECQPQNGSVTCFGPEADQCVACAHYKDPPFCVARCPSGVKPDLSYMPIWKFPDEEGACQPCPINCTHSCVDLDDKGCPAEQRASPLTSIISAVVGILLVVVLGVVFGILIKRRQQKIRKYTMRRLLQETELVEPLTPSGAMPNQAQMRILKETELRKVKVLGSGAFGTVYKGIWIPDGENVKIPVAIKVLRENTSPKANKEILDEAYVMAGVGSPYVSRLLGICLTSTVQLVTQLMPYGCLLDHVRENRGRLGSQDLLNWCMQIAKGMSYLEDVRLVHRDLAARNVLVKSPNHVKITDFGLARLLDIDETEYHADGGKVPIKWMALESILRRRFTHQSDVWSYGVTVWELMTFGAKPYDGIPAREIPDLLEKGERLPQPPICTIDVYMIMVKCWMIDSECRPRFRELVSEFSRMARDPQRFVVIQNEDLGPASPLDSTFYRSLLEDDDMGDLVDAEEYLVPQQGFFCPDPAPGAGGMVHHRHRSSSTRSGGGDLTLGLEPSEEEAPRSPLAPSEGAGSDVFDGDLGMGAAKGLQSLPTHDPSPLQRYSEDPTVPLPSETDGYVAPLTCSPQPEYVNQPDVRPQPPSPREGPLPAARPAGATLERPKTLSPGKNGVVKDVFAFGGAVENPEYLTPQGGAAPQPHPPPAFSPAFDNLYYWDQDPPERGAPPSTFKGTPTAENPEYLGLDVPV

[3] = SK-BR-3 cell growth inhibitors, pilot screen, 24 h, human (AID 572;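 active means viability at or below 10% of carrier control in both of two separate runs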;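 further: compound exposure lasted between 18 and 24 h rather than exactly 24 h; 100% = carrier-treated control wells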); conditions: SK-BR-3 viability, CellTiter-Glo luminescence, at 10 µM, stronger effect = lower value
[4] = HUVEC growth inhibition – cell-based, human, primary screen (AID 575;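 active means viability at or below 30% in both replicate assays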;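 further: 100% = median of untreated cell wells with 0.1% DMSO on each plate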); conditions: HUVEC proliferation, CellTiter-Glo luminescence, 72 h; at 10 µM; stronger effect = lower value
Procedure, shortened: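 material = primary HUVEC, no more than 12 passages | input = 1250 cells per well | controls = vehicle and MePR control wells | measured by = CTG luminescence | times = 72 h compound incubation | format = collagen-coated 384-well format | read-out = % viability vs DMSO wells | doses = single 10 µM dose, 0.1% DMSO, from 5x medium stock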

[5] = growth inhibitors of H69AR lung tumor, primary screen, human, duplicate replicates (AID 580); conditions: H69AR lung tumor cells viability, ATP luminescence, 72 h; at 10 µM; stronger effect = lower value;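 further: 100% = mean luminescence of untreated wells and 0% = no signal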
[6] = reversal of MRP1-mediated doxorubicin resistance, pilot screen, H69AR cells, doxorubicin co-treatment (AID 601;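 active means viability loss from added drug above about 55%, and viability with drug at most 40%, in both replicates, limit read from the data, passing the limit was not always enough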); conditions: CellTiter-Glo, 72 h, at 10 µM; for differential viability (reversal): stronger effect = higher value
[7] = 384-well plate pilot, post-Golgi transport modulator project, inhibition of yeast transport mutant growth (AID 636; in the data active means inhibition above about 31%); conditions: absorbance 615 nm, about 18 h, stronger effect = higher value
[8] = growth suppression of yeast trafficking mutant, preliminary HTS, modulators of trafficking downstream of Golgi apparatus project, 1536-format plate, OD 615 nm (AID 637; in the data active means inhibition above about 30%); conditions: yeast transport mutant growth, absorbance 615 nm, 18 h; stronger effect = higher value
[9] = H69AR cells + 2 uM doxorubicin, measured here: viability with 2 uM doxorubicin, stronger effect = lower value
[10] = H69AR cells, compound alone cytotoxicity

Row | SMILES | viability [1] | Her2 level [2] | viability [3] | viability [4] | viability [5] | differential viability (reversal) ([6]; H69AR cells + 2 uM doxorubicin) | viability [6, 9] | viability [6, 10] | inhibition [7] | inhibition [8]
1 | Cc1cc(C(=O)O)ccc1-n1c(C)ccc1C | 100% | 92% (inactive) | 100% (inactive) | 89.6% (inactive) | 93.2% (inactive) | 1.35% (inactive) | 91.8% | 93.2% | 1.32% (inactive) | -4.52% (inactive)
2 | CCOC(=O)N1CCN(C(=O)CN(c2ccc(C)cc2)S(=O)(=O)c2c(C)noc2C)CC1 | 81.5% | 94% (inactive) | 81.5% (inactive) | 106% (inactive) | 86.1% (inactive) | -0.005% (inactive) | 86.1% | 86.1% | -4.73% (inactive) | 6.51% (inactive)
3 | COc1ccc(S(=O)(=O)CCC(=O)O)cc1 | 96.5% | 83.5% (inactive) | 96.5% (inactive) | 93.7% (inactive) | 106% (inactive) | 10.3% (inactive) | 95.7% | 106% | -4.05% (inactive) | 2.54% (inactive)
4 | Cc1ccc(S(=O)(=O)N(CCO)c2cc3c(s2)CCCC3)cc1 | 114% | 94.5% (inactive) | 114% (inactive) | 68.6% (inactive) | 81.9% (inactive) | -3.64% (inactive) | 85.6% | 81.9% | -5.32% (inactive) | -7.5% (inactive)
5 | CC(O)c1n(C)c(Cl)c[n+]1C (stereo not given) | 114% | 95% (inactive) | 114% (inactive) | 109% (inactive) | 103% (inactive) | -3.03% (inactive) | 106% | 103% | -0.66% (inactive) | 6.39% (inactive)
6 | COc1ccc(C)cc1S(=O)(=O)N(C)CC(=O)Nc1ccc2c(c1)OCCO2 | 92% | 92% (inactive) | 92% (inactive) | 107% (inactive) | 89.1% (inactive) | 5.96% (inactive) | 83.2% | 89.1% | -5.33% (inactive) | -12.5% (inactive)
7 | Cc1nn(C(=O)c2cc3sccc3[nH]2)c(C)c1C | 95% | 104% (inactive) | 95% (inactive) | 74.1% (inactive) | 106% (inactive) | 2.57% (inactive) | 103% | 106% | -4.47% (inactive) | -4.83% (inactive)
8 | Cn1cnnc1SCC(=O)Nc1ccccc1Sc1ccccc1 | 107% | 91.5% (inactive) | 107% (inactive) | 113% (inactive) | 98.8% (inactive) | 8.32% (inactive) | 90.4% | 98.8% | -8.24% (inactive) | 4.67% (inactive)
9 | COc1cc(-c2nnc(SCC(=O)c3cc(C)n(CC4CCCO4)c3C)o2)cc(OC)c1OC (stereo not given) | 104% | 66.5% (inactive) | 104% (inactive) | 76.4% (inactive) | 77.5% (inactive) | -2% (inactive) | 79.5% | 77.5% | -5.95% (inactive) | -4.83% (inactive)
10 | CCCCC(CC)C(=O)Nc1ccc(Cl)cn1 (stereo not given) | 103% | 102% (inactive) | 103% (inactive) | 98.3% (inactive) | 94.3% (inactive) | 12.2% (inactive) | 82.1% | 94.3% | -5.47% (inactive) | 1.97% (inactive)
11 | CCSc1nnc(NC(=O)CSc2nnc(Cc3cccn3C)n2-c2ccc(C)cc2)s1 | 95.5% | 108% (inactive) | 95.5% (inactive) | 78.4% (inactive) | 88.8% (inactive) | -7.38% (inactive) | 96.1% | 88.8% | -1.56% (inactive) | -5.24% (inactive)
12 | Cc1nc(N)c(C#N)c(-c2cccnc2)c1C | 94% | 83.5% (inactive) | 94% (inactive) | 74.3% (inactive) | 102% (inactive) | -13.1% (inactive) | 115% | 102% | -2.4% (inactive) | -2.86% (inactive)
13 | COc1cccc(-c2nnc(SCC(=O)N3CCCc4ccccc43)o2)c1 | 93.5% | 87.5% (inactive) | 93.5% (inactive) | 60.4% (inactive) | 90.6% (inactive) | 4.79% (inactive) | 85.8% | 90.6% | -4.61% (inactive) | -3.33% (inactive)
14 | COc1ccc(OC)c(C2C(C(=O)Nc3cccnc3)=C(C)NC3=C2C(=O)CCC3)c1 (stereo not given) | 101% | 81% (inactive) | 101% (inactive) | 88.3% (inactive) | 98.4% (inactive) | 15.1% (inactive) | 83.3% | 98.4% | -6.22% (inactive) | 1.8% (inactive)
15 | CCCNc1nc2c(c(=O)n(C)c(=O)n2C)n1Cc1cccc(C)c1 | 87.5% | 85% (inactive) | 87.5% (inactive) | 83.7% (inactive) | 95.6% (inactive) | -5.19% (inactive) | 101% | 95.6% | -4.25% (inactive) | -3.97% (inactive)
16 | CN1CCN(CCCNC(=O)C2CC(=O)N(C3CCCCC3)C2)CC1 (stereo not given) | 106% | 90% (inactive) | 106% (inactive) | 88.8% (inactive) | 91.4% (inactive) | -3.83% (inactive) | 95.2% | 91.4% | -4.47% (inactive) | 3.06% (inactive)
17 | CC(C)[C@H](NC(=O)OC(C)(C)C)c1nnc(SCc2cccc(F)c2)o1 | 90% | 120% (inactive) | 90% (inactive) | 107% (inactive) | 96.4% (inactive) | -1.12% (inactive) | 97.5% | 96.4% | 0.13% (inactive) | 0% (inactive)
18 | Cn1nnnc1SCC(=O)N1CCN(c2cccc(Cl)c2)CC1 | 108% | 89% (inactive) | 108% (inactive) | 97.2% (inactive) | 85.6% (inactive) | 8.05% (inactive) | 77.5% | 85.6% | -1.43% (inactive) | -1.11% (inactive)
19 | CCOc1ccc(-n2cc(C(=O)N3CCN(C)CC3)c3cc(OC)c(OC)cc3c2=O)cc1 | 87% | 104% (inactive) | 87% (inactive) | 103% (inactive) | 97.1% (inactive) | -12.4% (inactive) | 110% | 97.1% | 1.62% (inactive) | -0.16% (inactive)
20 | CCc1ccc(C=NC23CN4CN(CN(C4)C2)C3)s1 | 108% | 114% (inactive) | 108% (inactive) | 95.2% (inactive) | 105% (inactive) | 9.64% (inactive) | 95.2% | 105% | 1.17% (inactive) | -3.61% (inactive)
21 | CN(C)CCCn1c(N)c(C#N)c2nc(C#N)c(C#N)nc21 | 179% | 47.5% (active) | 179% (inactive) | 66.9% (inactive) | 90.1% (inactive) | -3.03% (inactive) | 93.1% | 90.1% | -1.89% (inactive) | -1.75% (inactive)
22 | O=C(CSc1nnc(-c2cccs2)o1)N1CCOCC1 | 107% | 92.5% (inactive) | 107% (inactive) | 99.4% (inactive) | 96.6% (inactive) | -4.63% (inactive) | 101% | 96.6% | -3.6% (inactive) | -1.45% (inactive)
23 | CCOc1ccccc1NC(=O)CCN1CCN(S(=O)(=O)c2ccc(Br)cc2)CC1 | 119% | 87.5% (inactive) | 119% (inactive) | 100% (inactive) | 86.9% (inactive) | 11.2% (inactive) | 75.7% | 86.9% | -6.8% (inactive) | 1.13% (inactive)
24 | COC(=O)c1c(N)nc(C)n1-c1ccc(OC)cc1 | 86.5% | 91% (inactive) | 86.5% (inactive) | 95.9% (inactive) | 96.1% (inactive) | 4.61% (inactive) | 91.5% | 96.1% | -3.33% (inactive) | -3.77% (inactive)
25 | Cc1nnc2ccc(N3CCN(c4cccc(C(F)(F)F)c4)CC3)nn12 | 97.5% | 77.5% (inactive) | 97.5% (inactive) | 75% (inactive) | 80.3% (inactive) | 18.7% (inactive) | 61.6% | 80.3% | -0.53% (inactive) | -1.15% (inactive)
26 | Cc1ccc(C(=O)C2COC(=O)C2)cc1 (stereo not given) | 109% | 80.5% (inactive) | 109% (inactive) | 95.7% (inactive) | 85.3% (inactive) | 3.12% (inactive) | 82.2% | 85.3% | -1.97% (inactive) | -4.84% (inactive)
27 | Cc1ccc(O)c(NC(=O)COc2cc(C)ccc2C)c1 | 93.5% | 89.5% (inactive) | 93.5% (inactive) | 77.7% (inactive) | 89.4% (inactive) | 5.4% (inactive) | 84% | 89.4% | -1.97% (inactive) | -10.3% (inactive)
28 | CC1(C)CNC(=O)c2sc(N3CCOCC3)nc2C1 | 114% | 87% (inactive) | 114% (inactive) | 67.9% (inactive) | 77.3% (inactive) | -4.71% (inactive) | 82% | 77.3% | -3.82% (inactive) | 1.27% (inactive)
